In brackets after ≈: the same amount, converted by molar mass. Several values for one entry are separate records, joined by “and”; a condition that tells them apart may be missing. Equal values may be shown once.
Assays:
[1] = system: RIP1 pathway activation (CCL4 release in human whole blood); experiment: PK-PD modeling; format: cell-based
How it was run: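 CCL4 inhibition from the ex vivo stimulated whole-blood assay was related to GDC-8264 plasma concentrations measured in the same volunteers by PK-PD modelling. The model estimated the IC50 and the maximal target inhibition.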

[2] = MAD both doses, comparable between day 1 and day 14
[3] = Plasma pharmacokinetics after single and multiple oral doses; format: in vivo, human; conditions: for AUC / concentration at 24 h / Cmax / Tmax / Vd/F / half-life: human, plasma, oral; for AUC: AUC0-τ; for Cmax: C max; for Vd/F: V z/F
How it was run: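 Healthy adults received once-daily oral doses of 50 or 100 mg (8 active: 2 placebo) for up to 14 days, in the morning after an overnight fast of at least 8 h. Plasma was sampled after the first dose through 16 h, predose on days 2, 4 and 7, and through 72 h after the day-14 dose. Concentrations were measured by LC-MS/MS (LLOQ 0.0500 ng/mL). Parameters came from noncompartmental analysis: accumulation ratios day 14 versus day 1, CL/F as dose/AUC0-inf. Values given as geometric mean (geometric CV%).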

[4] = MAD 50 mg q.d., n=5, geometric mean (geometric CV%)
[5] = MAD 100 mg q.d., n=7, geometric mean (geometric CV%)
[6] = 50 mg, MAD 50 mg q.d., Day 1, n=5, geometric mean (geometric CV%)
[7] = 50 mg, MAD 50 mg q.d., Day 14, n=5, geometric mean (geometric CV%)
[8] = 100 mg, MAD 100 mg q.d., Day 1, n=7, geometric mean (geometric CV%)
[9] = 100 mg, MAD 100 mg q.d., Day 14, n=7, geometric mean (geometric CV%)

## O=C(c1nc2n(n1)[C@H](c1ccccc1)C[C@@H]2F)C1CC1 [GDC‐8264]
[1]; Homo sapiens, read-out: half-maximal inhibitory concentration (IC50) for the inhibition of CCL4 release
  IC50: 0.58 ng/mL (≈ 2.14 nM)
[1]; estimated by PK-PD (Emax) modeling
  maximal inhibition of the target: 99.4%
[2]
  Geometric mean CLr0-τ: ~ 0.008 L/h
[3]; MAD 50 mg q.d., Day 14, n=5, geometric mean (geometric CV%)
  CL/F: 4.96 (14.1) L/h
[3]; [4]
  ARAUC (accumulation ratio based on AUC0-τ of day 14 versus day 1): 1.39 (4.8)
  ARCmax (accumulation ratio based on C max of day 14 versus day 1): 1.37 (18.3)
[3]; MAD 100 mg q.d., Day 14, n=7, geometric mean (geometric CV%)
  CL/F: 4.72 (15.2) L/h
[3]; [5]
  ARAUC (accumulation ratio based on AUC0-τ of day 14 versus day 1): 1.31 (17.7)
  ARCmax (accumulation ratio based on C max of day 14 versus day 1): 1.41 (27.3)
[3]; MAD, daily doses
  day on which steady-state trough concentrations were observed: 4 days
[3]; SAD 5 mg single oral dose, fasted, n=6, geometric mean (geometric CV%)
  CL/F: 4.71 (10.0) L/h
[3]; SAD 25 mg single oral dose, fasted, n=6, geometric mean (geometric CV%)
  CL/F: 5.08 (30.3) L/h
[3]; SAD 75 mg single oral dose, fasted, n=5, geometric mean (geometric CV%)
  CL/F: 5.70 (19.0) L/h
[3]; SAD 75 mg single oral dose, high fat meal, n=5, geometric mean (geometric CV%)
  CL/F: 5.79 (23.2) L/h
[3]; SAD 150 mg single oral dose, fasted, n=5, geometric mean (geometric CV%)
  CL/F: 5.40 (18.4) L/h
[3]; SAD 225 mg single oral dose, fasted, n=6, geometric mean (geometric CV%)
  CL/F: 4.81 (6.7) L/h
[3]; [6]
  AUC: 7270 ng·h/mL
  Cmax: 610 ng/mL
[3]; [7]
  AUC: 10100 ng·h/mL
  Cmax: 836 ng/mL
  Vd/F: 80.3 L
[3]; 50 mg, C24, MAD 50 mg q.d., Day 1, n=5, geometric mean (geometric CV%)
  concentration at 24 h: 151 ng/mL
[3]; 50 mg, T max, MAD 50 mg q.d., Day 1, n=5, median (range)
  Tmax: 3 h
[3]; 50 mg, T max, MAD 50 mg q.d., Day 14, n=5, median (range)
  Tmax: 2.5 h
[3]; 50 mg, t 1/2, MAD 50 mg q.d., Day 14, n=5, geometric mean (geometric CV%)
  half-life: 11.2 h
[3]; [8]
  AUC: 16200 ng·h/mL
  Cmax: 1180 ng/mL
[3]; [9]
  AUC: 21200 ng·h/mL
  Cmax: 1660 ng/mL
  Vd/F: 77.4 L
[3]; 100 mg, C24, MAD 100 mg q.d., Day 1, n=7, geometric mean (geometric CV%)
  concentration at 24 h: 342 ng/mL
[3]; 100 mg, T max, MAD 100 mg q.d., Day 1, n=7, median (range)
  Tmax: 3 h
[3]; 100 mg, T max, MAD 100 mg q.d., Day 14, n=7, median (range)
  Tmax: 2.5 h
[3]; 100 mg, t 1/2, MAD 100 mg q.d., Day 14, n=7, geometric mean (geometric CV%)
  half-life: 11.4 h
[3]; mean half-life, tablet formulation
  half-life: 11 to 13 h
[3]; mean terminal half-life, range of means across single doses
  half-life: 10 to 13 h
[3]; median T max, SAD 5- and 25-mg doses (suspension formulation)
  Tmax: 1.3 to 1.9 h
[3]; median T max, SAD 75-225-mg doses (tablet formulation)
  Tmax: 3 to 4 h
[3]; median T max, overall, as summarised in the discussion
  Tmax: 2.5 to 4 h
[3]; multiple dosing q.d. up to 14 days, steady state
  accumulation ratio [AR]: ~ 1.4 and 1.3–1.4

Source: paper PMC10582670 (Clinical and Translational Science, 2023)
